From ChEMBL document CHEMBL4842372, “Discovery of ARD-2585 as an Exceptionally Potent and Orally Active PROTAC Degrader of Androgen Receptor for the Treatment of Advanced Prostate Cancer” (J Med Chem, 2021)
Each block holds one molecule with its values, some of them ahead of it. Active and inactive are the calls of the source. The calls are words filed in the database; no cut-off is given here.

What was measured:
[1] = biological target: Protein cereblon/Androgen receptor (Homo sapiens, UniProt P10275+Q96SW2); assay: Protac activity at CRBN/AR in human VCaP cells assessed as AR degradation after 24 hrs by Western blot analysis; format: cell-based
VCaP [2] = assay: Growth inhibition of human VCaP cells assessed as cell viability by WST-8 assay; format: functional, cell-based
[3] = Oral bioavailability in SCID mouse at 3 mg/kg by LC-MS/MS analysis; format: ADME, organism-based; conditions: in vivo
[4] = Drug distribution in plasma of CB17:SCID mouse xenografted with human VCaP cells at 20 mg/kg, po measured at 24 hrs by LCMS analysis; format: ADME, organism-based
How it was run: (§1)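 Tumor-bearing male CB17 SCID mice (VCaP xenografts) given one 20 mg/kg oral dose in 100% PEG200, three mice per time point; plasma, tumor, liver, kidney, prostate and heart taken at 1, 6 and 24 h; tissues homogenised in water/acetonitrile, protein precipitated with cold acetonitrile, drug quantified by LC–MS/MS; ratios are tissue over plasma level.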

VCaP [5] = assay: Antitumor activity against human VCaP cells xenografted in CB17:SCID mouse assessed as reduction in AR protein level in tumor at 10 mg/kg, po for 3 days measured at 6 hrs by Western blot analysis; format: functional; conditions: 72 h, time 3 day
How it was run: (§2)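 Male CB17 SCID mice bearing subcutaneous VCaP tumors (5 × 10^6 cells in Matrigel); dosed by oral gavage in 100% PEG200 at 10 mg/kg daily for 3 days; tumors harvested 3, 6 and 24 h post-dose, lysed in RIPA, Western blot for AR with GAPDH loading control, bands quantified by densitometry relative to loading control.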

VCaP [6] = assay: Antitumor activity against human VCaP cells xenografted in CB17:SCID mouse assessed as reduction in AR protein level in tumor at 10 mg/kg, po for 3 days measured at 3 hrs by Western blot analysis; format: functional; conditions: 72 h, time 3 day; how it was run: as §2
[7] = Drug distribution in plasma of CB17:SCID mouse xenografted with human VCaP cells at 20 mg/kg, po measured at 6 hrs by LCMS analysis; format: ADME, organism-based; how it was run: as §1
[8] = Drug distribution in prostate gland of CB17:SCID mouse xenografted with human VCaP cells at 20 mg/kg, po measured at 24 hrs by LCMS analysis; format: ADME, organism-based; conditions: read-out: Drug uptake; how it was run: as §1
[9] = Drug distribution in tumor of CB17:SCID mouse xenografted with human VCaP cells at 20 mg/kg, po measured at 24 hrs by LCMS analysis; format: ADME, organism-based, Neoplasm; conditions: read-out: Drug uptake; how it was run: as §1
VCaP [10] = assay: Antitumor activity against human VCaP cells xenografted in CB17:SCID mouse assessed as reduction in AR protein level in tumor at 20 mg/kg, po measured for 6 to 24 hrs by Western blot analysis; format: functional, organism-based; conditions: time 6-24 hrs
How it was run: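 VCaP xenografts in male CB17 SCID mice grown to about 200 mm3; single oral gavage dose of 20 mg/kg in 100% PEG200; tumors collected at 6 and 24 h, RIPA lysates blotted for AR with GAPDH as loading control, band intensity normalised to loading control.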

[11] = Volume of distribution at steady state in SCID mouse at 1 mg/kg, iv by LC-MS/MS analysis; format: ADME, organism-based; conditions: in vivo, read-out: Vdss
How it was run: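 Male mice were used, three sacrificed per time-point, with 300 μL blood collected and plasma stored at −80 °C. Drug was quantified by a validated LC–MS/MS method on a C18 column with a 0.1% formic acid water/acetonitrile gradient at 0.4 mL/min. PK parameters were derived by noncompartmental analysis.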

[12] = Drug distribution in tumor of CB17:SCID mouse xenografted with human VCaP cells at 20 mg/kg, po measured at 6 hrs by LCMS analysis; format: ADME, organism-based, Neoplasm; conditions: read-out: Drug uptake; how it was run: as §1
[13] = biological target: Protein cereblon/Androgen receptor (Homo sapiens, UniProt P10275+Q96SW2, T878A); conditions: lncap
[14] = Drug distribution in prostate gland of CB17:SCID mouse xenografted with human VCaP cells at 20 mg/kg, po measured at 6 hrs by LCMS analysis; format: ADME, organism-based; conditions: read-out: Drug uptake; how it was run: as §1
LNCaP = assay: Growth inhibition of human LNCaP cells carrying AR T878A mutant assessed as cell viability by WST-8 assay; format: functional, cell-based
VCaP [15] = assay: Antitumor activity against human VCaP cells xenografted in CB17:SCID mouse assessed as reduction in AR protein level in tumor at 10 mg/kg, po for 3 days measured at 24 hrs by Western blot analysis; format: functional; conditions: 72 h, time 3 day; how it was run: as §2
[16] = Half life in SCID mouse at 3 mg/kg, po by LC-MS/MS analysis; format: ADME, organism-based; conditions: in vivo
How it was run: (§3)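 Nontumor-bearing male mice were given a single oral gavage dose in 100% PEG200. Three mice were sacrificed per time point, and 300 μL blood was taken from each for plasma, stored at −80 °C. Drug was quantified by LC–MS/MS on a C18 column with a 0.1% formic acid water/acetonitrile gradient at 0.4 mL/min. Parameters came from noncompartmental analysis.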

[17] = Cmax in SCID mouse at 3 mg/kg, po by LC-MS/MS analysis; format: ADME, organism-based; set-up: route oral, dose 3 mg/kg; conditions: in vivo; how it was run: as §3
[18] = AUC (0 to t) in SCID mouse at 1 mg/kg, iv by LC-MS/MS analysis; format: ADME, organism-based; set-up: dose 1 mg/kg; conditions: in vivo
How it was run: (§4)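 Male mice were given a single intravenous dose. Plasma drug levels were measured by a validated LC–MS/MS method (C18 column, 0.1% formic acid water/acetonitrile gradient, 0.4 mL/min). Parameters came from noncompartmental analysis.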

[19] = Half life in SCID mouse at 1 mg/kg, iv by LC-MS/MS analysis; format: ADME, organism-based; conditions: in vivo; how it was run: as §4
[20] = Tmax in SCID mouse at 3 mg/kg, po by LC-MS/MS analysis; format: ADME, organism-based; conditions: in vivo; how it was run: as §3
[21] = AUC (0 to t) in SCID mouse at 3 mg/kg, po by LC-MS/MS analysis; format: ADME, organism-based; set-up: dose 3 mg/kg; conditions: in vivo; how it was run: as §3

Protein cereblon/Androgen receptor (Homo sapiens, UniProt P10275+Q96SW2), sequence (P10275 whole entry): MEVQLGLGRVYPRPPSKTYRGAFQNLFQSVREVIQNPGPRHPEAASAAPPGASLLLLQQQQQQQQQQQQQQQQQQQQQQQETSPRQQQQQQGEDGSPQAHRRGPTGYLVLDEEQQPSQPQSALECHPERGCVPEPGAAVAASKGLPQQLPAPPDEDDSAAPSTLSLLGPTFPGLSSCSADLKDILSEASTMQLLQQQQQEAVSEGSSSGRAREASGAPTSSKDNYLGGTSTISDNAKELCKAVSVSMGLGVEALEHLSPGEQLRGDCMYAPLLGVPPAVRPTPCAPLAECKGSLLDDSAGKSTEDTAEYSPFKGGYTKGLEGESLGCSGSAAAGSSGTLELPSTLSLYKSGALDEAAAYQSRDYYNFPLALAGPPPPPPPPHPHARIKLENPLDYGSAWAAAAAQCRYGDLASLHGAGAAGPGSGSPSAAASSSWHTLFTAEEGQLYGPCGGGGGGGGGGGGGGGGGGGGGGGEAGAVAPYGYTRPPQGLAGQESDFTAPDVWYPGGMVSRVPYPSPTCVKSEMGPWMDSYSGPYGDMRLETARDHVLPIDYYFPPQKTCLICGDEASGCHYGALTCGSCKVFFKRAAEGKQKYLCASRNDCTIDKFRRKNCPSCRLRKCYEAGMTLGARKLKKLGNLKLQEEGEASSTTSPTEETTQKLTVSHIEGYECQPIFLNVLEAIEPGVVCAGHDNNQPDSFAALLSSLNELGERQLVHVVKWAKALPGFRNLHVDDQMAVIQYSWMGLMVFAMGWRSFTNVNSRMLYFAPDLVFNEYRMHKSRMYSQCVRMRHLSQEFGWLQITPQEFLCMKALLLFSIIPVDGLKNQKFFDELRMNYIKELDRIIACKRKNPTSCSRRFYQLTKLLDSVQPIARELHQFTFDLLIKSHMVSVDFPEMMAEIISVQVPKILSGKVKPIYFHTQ
Protein cereblon/Androgen receptor (Homo sapiens, UniProt P10275+Q96SW2), sequence (Q96SW2 whole entry): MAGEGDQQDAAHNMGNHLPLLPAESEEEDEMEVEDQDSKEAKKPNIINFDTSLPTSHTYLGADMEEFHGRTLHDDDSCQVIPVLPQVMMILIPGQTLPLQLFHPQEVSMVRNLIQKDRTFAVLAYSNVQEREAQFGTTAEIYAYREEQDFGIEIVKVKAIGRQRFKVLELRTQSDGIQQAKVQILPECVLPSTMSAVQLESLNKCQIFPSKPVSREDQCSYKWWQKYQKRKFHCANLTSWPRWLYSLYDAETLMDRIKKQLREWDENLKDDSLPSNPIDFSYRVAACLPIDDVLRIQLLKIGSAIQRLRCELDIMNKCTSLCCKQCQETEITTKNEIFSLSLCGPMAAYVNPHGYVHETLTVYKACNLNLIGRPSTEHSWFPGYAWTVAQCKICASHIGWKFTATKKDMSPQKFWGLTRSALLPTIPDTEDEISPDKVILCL
Protein cereblon/Androgen receptor (Homo sapiens, UniProt P10275+Q96SW2, T878A), sequence (P10275 whole entry T878A, stated change not applied): as the sequence (P10275 whole entry) above, with T878A counted along it
Protein cereblon/Androgen receptor (Homo sapiens, UniProt P10275+Q96SW2, T878A), sequence (Q96SW2 whole entry, stated change not applied): as the sequence (Q96SW2 whole entry) above

- DC50 [1]: 0.8 nM
Structure (SMILES): N#Cc1ccc(O[C@H]2CC[C@H](NC(=O)c3ccc(N4CCN(CCNc5ccc6c(c5)C(=O)N(C5CCC(=O)NC5=O)C6=O)CC4)cc3)CC2)cc1Cl (stereo partly drawn)

Structure (SMILES): CN1CCN(c2ccc(C(=O)N[C@H]3CC[C@H](N(C)c4ccc(C#N)c(Cl)c4)CC3)cc2)CC1
- IC50 (VCaP [2]): 61 nM

Structure (SMILES): CC1(C)C(=O)N(c2ccc(C#N)c(C(F)(F)F)c2)C(=S)N1c1ccc(C(=O)N2CCN(C3CCN(c4ccc5c(c4)C(=O)N(C4CCC(=O)NC4=O)C5=O)CC3)CC2)c(F)c1 (stereo not drawn)
- IC50 (VCaP [2]): > 1000 nM

Structure (SMILES): CN(c1ccc(C#N)c(Cl)c1)[C@H]1CC[C@H](NC(=O)c2ccc(N3CCC(CN4CCN(c5ccc6c(c5)C(=O)N(C5CCC(=O)NC5=O)C6=O)CC4)CC3)cc2)CC1 (stereo partly drawn)
- F [3]: 35%

- DC50 [1]: 0.1 nM
Structure (SMILES): N#Cc1ccc(O[C@H]2CC[C@H](NC(=O)c3ccc(N4CCN(C5CN(c6ccc7c(c6)C(=O)N(C6CCC(=O)NC6=O)C7=O)C5)CC4)cc3)CC2)cc1Cl (stereo partly drawn)

Structure (SMILES): CN(c1ccc(C#N)c(Cl)c1)[C@H]1CC[C@H](NC(=O)c2ccc(N3CCN(C4CCN(c5ccc6c(c5)C(=O)N(C5CCC(=O)NC5=O)C6=O)CC4)CC3)cc2)CC1 (stereo partly drawn)
- concentration at 24 h [4]: 38 ng/mL
- inhibition in vivo at 10 mg/kg (VCaP [5]): 70%
- IC50 (VCaP [2]): 0.8 nM
- inhibition in vivo at 10 mg/kg (VCaP [6]): 74%
- F [3]: 29%
- concentration at 6 h [7]: 37 ng/mL
- concentration at 24 h [8]: 83 ng/g
- concentration at 24 h [9]: 176 ng/g
- inhibition (VCaP [10]): Active
- Vd [11]: 2.6 L/kg
- concentration at 6 h [12]: 120 ng/g
- DC50 [13]: 0.4 nM
- concentration at 6 h [14]: 58 ng/g
- IC50 (LNCaP): 22.3 nM
- inhibition in vivo at 10 mg/kg (VCaP [15]): 20%

Structure (SMILES): N#Cc1ccc(N[C@H]2CC[C@H](NC(=O)c3ccc(N4CCC(N5CCN(c6ccc7c(c6)C(=O)N(C6CCC(=O)NC6=O)C7=O)CC5)CC4)cc3)CC2)cc1Cl (stereo partly drawn)
- IC50 (VCaP [2]): 16.6 nM

Structure (SMILES): CN(c1ccc(C#N)c(Cl)c1)[C@H]1CC[C@H](NC(=O)c2ccc(N3CC(N4CCN(c5ccc6c(c5)C(=O)N(C5CCC(=O)NC5=O)C6=O)CC4)C3)cc2)CC1 (stereo partly drawn)
- concentration at 24 h [4]: 106 ng/mL
- IC50 (VCaP [2]): 5.1 nM
- F [3]: 67%
- concentration at 6 h [7]: 181 ng/mL
- concentration at 24 h [8]: 123 ng/g
- concentration at 24 h [9]: 116 ng/g
- inhibition (VCaP [10]): Active
- concentration at 6 h [12]: 129 ng/g
- DC50 [13]: 1.3 nM
- concentration at 6 h [14]: 108 ng/g
- IC50 (LNCaP): 21.7 nM

Structure (SMILES): CN(c1ccc(C#N)c(Cl)c1)[C@H]1CC[C@H](NC(=O)c2ccc(N3CCC(N4CCN(c5ccc6c(c5)C(=O)N(C5CCC(=O)NC5=O)C6=O)CC4)CC3)cc2)CC1 (stereo partly drawn)
- concentration at 24 h [4]: 65 ng/mL
- F [3]: 44%
- concentration at 6 h [7]: 208 ng/mL
- concentration at 24 h [8]: 4 ng/g
- concentration at 24 h [9]: 137 ng/g
- concentration at 6 h [12]: 306 ng/g
- concentration at 6 h [14]: 67 ng/g

- DC50 [1]: 1.1 nM
Structure (SMILES): N#Cc1ccc(O[C@H]2CC[C@H](NC(=O)c3ccc(NCCCCNc4ccc5c(c4)C(=O)N(C4CCC(=O)NC4=O)C5=O)cc3)CC2)cc1Cl (stereo partly drawn)

Structure (SMILES): CC(O)(CS(=O)(=O)c1ccc(N2CCN(C3CCN(c4ccc5c(c4)C(=O)N(C4CCC(=O)NC4=O)C5=O)CC3)CC2)cc1)C(=O)Nc1ccc(C#N)c(C(F)(F)F)c1 (stereo not drawn)
- IC50 (VCaP [2]): > 1000 nM

- half-life [16]: 336 min
- Cmax [17]: 207 ng/mL
- AUC(0-t) [18]: 2420 ng·h/mL
- F [3]: 30%
- Vd [11]: 3 L/kg
- half-life [19]: 366 min
- Tmax [20]: 4 h
- AUC(0-t) [21]: 2150 ng·h/mL
- DC50 [1]: 0.2 nM
Structure (SMILES): N#Cc1ccc(O[C@H]2CC[C@H](NC(=O)c3ccc(N4CCC(N5CCN(c6ccc7c(c6)C(=O)N(C6CCC(=O)NC6=O)C7=O)CC5)CC4)cc3)CC2)cc1Cl (stereo partly drawn)

- IC50 (VCaP [2]): > 1000 nM
Structure (SMILES): N#Cc1ccc(O[C@@H]2CCCN(C(=O)c3ccc(N4CCC(N5CCN(c6ccc7c(c6)C(=O)N(C6CCC(=O)NC6=O)C7=O)CC5)CC4)cc3)CC2)cc1Cl (stereo partly drawn)

- DC50 [1]: 3.2 nM
Structure (SMILES): N#Cc1ccc(O[C@H]2CC[C@H](NC(=O)c3ccc(NCCCCCCCCCNc4ccc5c(c4)C(=O)N(C4CCC(=O)NC4=O)C5=O)cc3)CC2)cc1Cl (stereo partly drawn)

- DC50 [1]: 0.2 nM
Structure (SMILES): N#Cc1ccc(O[C@H]2CC[C@H](NC(=O)c3ccc(NCCCCCNc4ccc5c(c4)C(=O)N(C4CCC(=O)NC4=O)C5=O)cc3)CC2)cc1Cl (stereo partly drawn)
